High-throughput results from PubChem.
This is a sample that favours compounds with a hit; in the whole collection about 2.2% have one here.
M1 ag = human M1 muscarinic receptor agonists, primary screen, Fluo-8 calcium fluorescence, CHO-K1 cells, HTS; Muscarinic acetylcholine receptor M1 (Homo sapiens), P11229; CHO-K1 hM1, agonist mode; 0% DMSO, 100% acetylcholine EC100; activation, % at 3 µM; actives 0.33% (n = 360,000);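 active = activation above the run's mean compound activation plus 3 SD, cut at about 16% in these data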;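 note: peak over basal fluorescence ratio within a 140 s kinetic read after compound addition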
M5 PAM = human M5 muscarinic receptor positive allosteric modulators, primary screen, CHO-K1 cells, Fluo-8 calcium fluorescence; Muscarinic acetylcholine receptor M5 (Homo sapiens), P08912; AID 624038, 2012; CHO-K1 hM5, ACh EC20 PAM; 0% = ACh EC20, 100% = ACh EC100; actives 0.3% (n = 360,000); activation, % at 3 µM;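 active = activation above the run cutoff, the mean activation of all test compounds plus 3 SD, cut at about 18% in these data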
Target sequence (P08912 whole entry, looked up): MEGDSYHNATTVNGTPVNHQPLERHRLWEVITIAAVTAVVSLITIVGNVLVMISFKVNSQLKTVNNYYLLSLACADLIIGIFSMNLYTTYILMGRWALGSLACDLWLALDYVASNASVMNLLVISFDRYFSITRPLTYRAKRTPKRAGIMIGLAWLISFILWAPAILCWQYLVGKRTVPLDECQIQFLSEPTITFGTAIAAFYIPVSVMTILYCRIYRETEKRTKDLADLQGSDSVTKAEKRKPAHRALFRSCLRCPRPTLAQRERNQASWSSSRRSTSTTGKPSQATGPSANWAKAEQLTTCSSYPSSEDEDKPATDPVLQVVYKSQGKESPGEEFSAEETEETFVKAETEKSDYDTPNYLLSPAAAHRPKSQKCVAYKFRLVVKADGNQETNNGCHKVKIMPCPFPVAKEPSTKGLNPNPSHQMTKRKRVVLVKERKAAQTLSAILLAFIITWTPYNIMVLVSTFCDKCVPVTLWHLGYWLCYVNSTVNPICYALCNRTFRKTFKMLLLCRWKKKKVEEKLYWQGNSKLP
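Assay system – human M5 receptor in CHO-K1 cells · Read-out – % activation, ACh-normalized · Technique – Fluo-8 calcium fluorescence · Dosing – single-point, 3 µM nominal · Incubation – Fluo-8 loading 80 min at 37 °C plus 30 min room temperature · Repeats – singlicate, one well per test compound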
M1 PAM = human M1 muscarinic receptor positive allosteric modulators, primary screen, CHO-K1 cells, Fluo-8 calcium fluorescence, 1536-well. Muscarinic acetylcholine receptor M1 (Homo sapiens), P11229. CHO-K1 hM1, ACh EC20; 0% = ACh EC20, 100% = maximal ACh. actives 0.088% (n = 360,000). activation, % at 3 µM; in the data active = activation above about 19%, passing the limit was not always enough
CHRM1 antagonist = human M1 muscarinic receptor antagonists, primary screen, CHO-K1 cells, Fluo-8 calcium fluorescence, 1536-well | Muscarinic acetylcholine receptor M1 (Homo sapiens), P11229 | actives 1.3% (n = 360,000) | AID 588852, 2011 | inhibition, % at 3 µM | CHO-K1 hM1, ACh EC80 antagonist;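 active = percent inhibition above its own plate's cutoff, namely the mean of that plate's compound wells plus 3 SD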;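 note: peak over basal fluorescence ratio during 140 s after agonist addition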
M5 antag = human M5 muscarinic receptor antagonists, primary screen, CHO cells, Fluo-8 calcium fluorescence; CHO-hM5 cells, ACh EC80; Muscarinic acetylcholine receptor M5 (Homo sapiens), P08912; inhibition, % at 3 µM; actives 0.59% (n = 360,000); AID 624040, 2012;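 active = inhibition above a per-plate cutoff, the mean of that plate's test compounds plus 3 SD, cut at about 27% in these data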
M5 ag = human M5 muscarinic receptor agonists, primary screen, CHO-K1 cells, Fluo-8 calcium fluorescence. Muscarinic acetylcholine receptor M5 (Homo sapiens), P08912. CHO-K1 hM5 cells; 0% DMSO wells, 100% maximal acetylcholine response. activation, % at 3 µM. actives 0.19% (n = 360,000). AID 624037, 2012;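 active = activation above the run's mean over test compounds plus 3 SD, cut at about 23% in these data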;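 note: signal is peak over basal fluorescence ratio across the kinetic read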
Large screens that a line does not name were inactive; ! = not active in a repeat.

O=C(c1ccc(Cl)cc1)C1CCCN(Cc2cccc3cccnc23)C1 (stereo unspecified)	CHRM1 antagonist 58
CCC(=NCc1ccco1)c1c(O)n(-c2ccc(OC)cc2)c(=O)[nH]c1=O	none
ClC1C(Cl)C(Cl)C(Cl)C(Cl)C1Cl (stereo unspecified)	M1 ag 47!, M5 antag 35!, M5 ag 84!
O=[N+]([O-])c1ccc(-[n+]2c(-c3ccccc3)cc(-c3ccccc3)cc2-c2ccccc2)cc1	CHRM1 antagonist 36
CCN1C(=O)CC(c2cccnc2)=Nc2ccccc21	M5 PAM 19
CN(C)c1ccc(/C=C/c2cc[n+](C)c3ccccc23)cc1	CHRM1 antagonist 30!
C[C@]12C[C@H](O)[C@@H](O)C[C@@H]1CC[C@@H]1[C@@H]2CC[C@]2(C)C(=O)CC[C@@H]12	none
CC1CC(OC(=O)c2ccccc2)CC(C)N1C (stereo unspecified)	CHRM1 antagonist 42
COc1ccc(CN2CCCC(C(=O)c3ccc(Cl)cc3)C2)c(O)c1 (stereo unspecified)	none
CCCCCCC(Cl)(Cn1ccnc1)c1ccccc1 (stereo unspecified)	CHRM1 antagonist 33
CN1C2CCC1CC(OC(=O)c1cccc(O)c1)C2 (stereo unspecified)	CHRM1 antagonist 59
S=C1CN=C(c2ccccc2)c2cc(Cl)ccc2N1	M1 ag 46
Cc1cccc(NC(=O)COC(=O)c2cc(C)n(C3CC3)c2C)c1	none
CC(=O)Nc1ccc(OC(=O)N2CCCCC2)cc1	none
COC(=O)C1=C(c2ccc(Cl)c(C(F)(F)F)c2)C[C@@H]2CC[C@H]1N2C(=O)N1CCC(C)CC1	none
COC(=O)C1=C(c2ccccc2OCc2ccccc2)C[C@@H]2CC[C@H]1N2C(=O)NCc1ccc([N+](=O)[O-])cc1	none
Cc1nn(Cc2ccccc2)c(Cl)c1C(=O)O	none
CN1CCC(OC(=O)Cc2ccccc2)CC1	none
CC(=O)OC1CC[C@]2(C#N)[C@H]3CC[C@]4(C)[C@H](C5C=CC(=O)O5)CCC4(O)C3CCC2(O)C1 (stereo partly specified)	none
CCC(=NCCc1c[nH]c2ccccc12)c1c(O)n(C)c(=O)n(C)c1=O	CHRM1 antagonist 26
COc1ccc(C)cc1NC1=NC(C)(C)CS1	none
O=C1CC2OCC=C3CN4CCC56c7ccccc7N1C5C2C3CC46O (stereo unspecified)	none
CCC(=NCc1ccco1)c1c(O)n(-c2ccc(Cl)cc2)c(=O)[nH]c1=O	M5 PAM 26
O=C1NC(=O)C2(CCN(c3ccccc3)CC2)C(=O)N1	none
COc1ccc(C2=NCC(=S)Nc3ccc(Cl)cc32)cc1OC	none
COc1ccc(-c2ccc3c(c2)CN(C(=O)CCc2ccccc2)Cc2cnnn2-3)cc1	none
CCC(=NCCc1c[nH]c2ccccc12)c1c(O)n(-c2ccc(C)cc2)c(=O)[nH]c1=O	none
CCCC[N+]1(C)[C@@H]2CC(OC(=O)[C@H](CO)c3ccccc3)C[C@H]1[C@@H]1O[C@@H]12 (stereo partly specified)	CHRM1 antagonist 98, M5 antag 72
COC(=O)C(O)(c1ccc(NC(=S)NC(=O)c2ccc(Cl)cc2Cl)c(C)c1)C(F)(F)F (stereo unspecified)	M5 antag 27
Cc1ccc2c(c1N)C(=O)c1ccccc1C2=O	M5 antag 28
CCOP(=S)(OCC)Oc1cc(C)oc(=O)c1	M1 PAM 29
